Assay results published in ChEMBL document CHEMBL1132156, “Synthesis and structure-activity relationships of potential anticancer agents: alkylcarbamates of 3-(9-acridinylamino)-5-hydroxymethylaniline” (J Med Chem, 1999).

Key:
HL-60 = assay: In vitro inhibition of human leukemic HL-60 cell growth in culture; format: functional, cell-based
How it was run: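 HL-60 cells were seeded at 5×10^4 cells/mL in RPMI 1640 with 10% heat-inactivated FBS, penicillin and streptomycin, at 37 °C in 5% CO2. Cells were exposed for 72 h to six or seven drug concentrations, run in duplicate. Viability was read by XTT-tetrazolium microculture absorbance, and IC50 was derived from median-effect plot analysis.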

Mus musculus [1] = assay: […] anticancer activity against B6D2F-1 mice bearing P388 leukemia measured by the average body weight(g) after day 1 at an intravenous dose of 3(mg/kg).
Mus musculus [2] = assay: […] anticancer activity against B6D2F-1 mice bearing P388 leukemia measured by the Average survival time(day+/-SD) at an intravenous dose of 4(mg/kg).; format: functional
How it was run: (§1)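 Male B6D2F1 mice, 8 weeks old, 20–25 g. P388/0 ascites cells (0.2 mL, ascites:saline 1.10) were implanted iv on day 0, and the tumor grew in the liver. Drug was given iv by tail vein on days 1, 3, 5, 7 and 9 (Q2Dx5), with 4–5 mice per group. Survival time was scored as 8 a.m. (0.0), 1 p.m. (0.25) or 5 p.m. (0.5) deaths. %ILS was averaged against untreated controls, and toxic deaths were counted.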

Mus musculus [3] = assay: […] anticancer activity against B6D2F-1 mice bearing P388 leukemia measured by the average weight change(g) after day 7 at an intravenous dose of 3(mg/kg).; format: functional
How it was run: (§2)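 Male B6D2F1 mice (8 weeks old, 20–25 g) were implanted iv on day 0 with P388/0 ascites cells (0.2 mL; ascites:saline = 1.10). Tumor grew in the liver. Drug was given iv via the tail vein, Q2Dx5, on days 1, 3, 5, 7 and 9. Body weight was recorded on days 1, 7, 9 and 11 and reported as the average change (g).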

Mus musculus [4] = assay: […] anticancer activity against 5 B6D2F-1 mice bearing P388 leukemia measured by the toxicity death at an intravenous dose of 4(mg/kg).; format: organism-based; settings: in vivo; how it was run: as §1
Mus musculus [5] = assay: […] anticancer activity against B6D2F-1 mice bearing P388 leukemia measured by the average body weight(g) after day 1 at an intravenous dose of 4(mg/kg).
Mus musculus [6] = assay: […] anticancer activity against B6D2F-1 mice bearing P388 leukemia measured by the increase in lifespan(%) at an intravenous dose of 4(mg/kg).; format: functional; how it was run: as §1
Mus musculus [7] = assay: […] anticancer activity against B6D2F-1 mice bearing P388 leukemia measured by the average weight change(g) after day 9 at an intravenous dose of 4(mg/kg).; format: functional; how it was run: as §2
Mus musculus [8] = assay: […] anticancer activity against B6D2F-1 mice bearing P388 leukemia measured by the increase in lifespan(%) at an intravenous dose of 3(mg/kg)..; format: functional; how it was run: as §1
Mus musculus [9] = assay: […] anticancer activity against B6D2F-1 mice bearing P388 leukemia measured by the average weight change(g) after day 7 at an intravenous dose of 4(mg/kg).; format: functional; how it was run: as §2
Mus musculus [10] = assay: […] anticancer activity against 5 B6D2F-1 mice bearing P388 leukemia measured by the toxicity death at an intravenous dose of 3(mg/kg)..; format: organism-based; settings: in vivo; how it was run: as §1
Mus musculus [11] = assay: […] anticancer activity against B6D2F-1 mice bearing P388 leukemia measured by the average weight change(g) after day 11 at an intravenous dose of 4(mg/kg).; format: functional
How it was run: (§3)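 Male B6D2F1 mice (8 weeks old, 20–25 g) were implanted iv on day 0 with P388/0 ascites cells (0.2 mL; ascites:saline 1.10), which grew in the liver. Drug was given iv via the tail vein, Q2Dx5, on days 1, 3, 5, 7 and 9. Groups had 4–5 mice. Day 1 value is mean body weight; later days are weight change.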

Mus musculus [12] = assay: […] anticancer activity against B6D2F-1 mice bearing P388 leukemia measured by the average weight change(g) after day 11 at an intravenous dose of 3(mg/kg).; format: functional; how it was run: as §3
Mus musculus [13] = assay: […] anticancer activity against B6D2F-1 mice bearing P388 leukemia measured by the average survival time(day+/-SD) at an intravenous dose of 3(mg/kg)..; format: functional; how it was run: as §1

| IC50 (HL-60) [nM] | Structure (SMILES) | other results |
| --- | --- | --- |
| 7.6 | Cc1cccc2c(Nc3cc(N)cc(CO)c3)c3ccccc3nc12 | – |
| 14000 | Nc1cc(CO)cc(Nc2c3ccccc3nc3c([N+](=O)[O-])cccc23)c1 | – |
| – | COc1cccc2c1C(=O)c1c(O)c3c(c(O)c1C2=O)C[C@@](O)(C(=O)CO)C[C@@H]3O[C@H]1C[C@H](N)[C@H](O)[C@H](C)O1 [DOXORUBICIN] | Body weight (Mus musculus [1]): 23 g; Average survival (Mus musculus [2]): 27.4 days; Average weight change (Mus musculus [3]): -0.4 g; Toxicity related death (Mus musculus [4]): 0; Body weight (Mus musculus [5]): 23.6 g; Increase in life-span (Mus musculus [6]): 328%; Average weight change (Mus musculus [7]): -1.6 g; Increase in life-span (Mus musculus [8]): 122%; Average weight change (Mus musculus [9]): -1.4 g; Toxicity related death (Mus musculus [10]): 0; Average weight change (Mus musculus [11]): -3.2 g; Average weight change (Mus musculus [12]): -3.6 g; Average survival (Mus musculus [13]): 14.2 days |
| 9.7 | CCOC(=O)Nc1cc(CO)cc(Nc2c3cccc(OC)c3nc3c(C(=O)NCCN(C)C)cccc23)c1 | – |
| 4.7 | CCOC(=O)Nc1cc(CO)cc(Nc2c3ccccc3nc3c(C)cccc23)c1 | – |
| 5.7 | CCOC(=O)Nc1cc(CO)cc(Nc2c3ccccc3nc3c(C(=O)NCCN(C)C)cccc23)c1 | – |
| 120 | CNC(=O)c1cccc2c(Nc3cc(N)cc(CO)c3)c3cccc(OC)c3nc12 | – |
| 11 | COc1cccc2c(Nc3cc(N)cc(CO)c3)c3ccccc3nc12 | – |
| 9 | CC(C)COC(=O)Nc1cc(CO)cc(Nc2c3ccccc3nc3ccccc23)c1 | – |
| 38 | COc1cccc2c(Nc3cc(N)cc(CO)c3)c3cccc(C(=O)NCCN(C)C)c3nc12 | – |
| 130 | CCOC(=O)Nc1cc(CO)cc(Nc2c3ccccc3nc3c(Br)cccc23)c1 | – |
| 161 | O=C(Nc1cc(CO)cc(Nc2c3ccccc3nc3ccccc23)c1)Oc1ccccc1 | – |
| 88 | CCOC(=O)Nc1cc(CO)cc(Nc2c3ccccc3nc3c(C(=O)NC)cccc23)c1 | – |
| 31 | CCOC(=O)Nc1cc(CO)cc(Nc2c3ccccc3nc3c(F)cccc23)c1 | – |
| 1500 | Nc1cc(CO)cc(Nc2c3ccccc3nc3c(Br)cccc23)c1 | – |
